In ChEMBL document CHEMBL1138468, “Potent, brain-penetrant, hydroisoindoline-based human neurokinin-1 receptor antagonists” (J Med Chem, 2009):

Assays:
Substance-P receptor [1] = biological target: T1, Substance-P receptor (Homo sapiens, UniProt P25103); test: Antagonist activity at human NK1 receptor expressed in CHO cells assessed as inhibition of substance P-induced IP1 formation at 100 nM; type: functional, cell-based; set-up: scale not given: the % may be the effect or the level left
Outline: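 CHO cells stably expressing recombinant human NK1 receptor; substance-P-evoked IP-1 formation measured with antagonist present at 100 nM; value given as % of substance P response remaining.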

Substance-P receptor [2] = biological target: T1, Substance-P receptor; test: Displacement of [125I]substance P human recombinant NK1 receptor expressed in CHO cells in absence of human serum albumin; type: cell-based
Outline: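 Competitive radioligand binding with [125I]substance P on CHO cells stably expressing recombinant hNK1 receptor; IC50 determined without and with 50% human serum.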

Gerbillinae [3] = test: Toxicity in iv dosed gerbils brain assessed as inhibition of GR-73632-induced foot tapping after 24 hrs; type: organism-based; details: in vivo
Gerbillinae [4] = test: Toxicity in iv dosed gerbils brain assessed as inhibition of GR-73632-induced foot tapping after 1 hr; type: organism-based; details: in vivo
Rhesus monkey [5] = test: Ex vivo NK1 receptor occupancy in rhesus monkey brain at plasma level of 390 ng/ml; type: functional, Macaca mulatta
Macaca mulatta = species on record: Macaca mulatta; test: Ex vivo NK1 receptor occupancy in rhesus brain at plasma level of 31 ng/ml
Gerbillinae [6] = test: Toxicity in iv dosed gerbils plasma assessed as inhibition of GR-73632-induced foot tapping after 1 hr; type: organism-based
Rhesus monkey [7] = test: Ex vivo NK1 receptor occupancy in rhesus monkey brain at plasma level of 37 ng/ml; type: functional, Macaca mulatta
Outline: (§1)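 Rhesus PET with [18F]SPARQ: striatal binding compared before and during steady-state plasma drug level, achieved by iv bolus plus matched constant iv infusion continued through imaging; occupancy vs plasma concentration fit to three-parameter Hill equation.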

[8] = Volume of distribution at steady state in rat at 1 mg/kg, iv and 2 mg/kg, po; type: ADME, organism-based; details: in vivo, read-out: Vdss
Outline: (§2)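 Rats dosed at 1 mg/kg iv and 2 mg/kg po; plasma pharmacokinetics (clearance, Vdss, half-life, oral bioavailability) derived.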

[9] = Plasma clearance in rat at 1 mg/kg, iv and 2 mg/kg, po; type: ADME, organism-based; outline: as §2
[10] = Half life in dog at 0.5 mg/kg, iv and 1 mg/kg, po; type: ADME, organism-based, Canis lupus familiaris; details: in vivo
Outline: (§3)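 Dogs and monkeys dosed at 0.5 mg/kg iv and 1 mg/kg po; plasma sampled to derive clearance, Vdss, half-life, oral bioavailability and dose-normalised oral AUC(0-∞).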

Rhesus monkey [11] = test: Ex vivo NK1 receptor occupancy in rhesus monkey brain at plasma level of 5 ng/ml; type: functional, Macaca mulatta; outline: as §1
Cytochrome P450 2C8 = biological target: T2, Cytochrome P450 2C8 (Homo sapiens, UniProt P10632); test: Inhibition of human CYP2C8; type: ADME
T2 sequence (P10632 whole entry): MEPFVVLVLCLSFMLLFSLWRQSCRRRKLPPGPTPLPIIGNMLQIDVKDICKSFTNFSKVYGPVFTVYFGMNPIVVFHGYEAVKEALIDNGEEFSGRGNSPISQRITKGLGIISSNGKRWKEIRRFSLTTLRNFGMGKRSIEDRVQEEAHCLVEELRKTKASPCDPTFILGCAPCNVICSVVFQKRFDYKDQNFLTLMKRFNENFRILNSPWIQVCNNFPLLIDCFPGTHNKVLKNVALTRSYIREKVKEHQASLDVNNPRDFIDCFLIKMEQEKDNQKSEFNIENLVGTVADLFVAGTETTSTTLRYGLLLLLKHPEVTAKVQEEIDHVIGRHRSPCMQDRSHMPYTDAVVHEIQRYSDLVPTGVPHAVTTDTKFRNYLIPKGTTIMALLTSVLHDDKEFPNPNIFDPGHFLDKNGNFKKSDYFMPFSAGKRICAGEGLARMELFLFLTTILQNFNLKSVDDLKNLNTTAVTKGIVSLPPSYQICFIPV

Cytochrome P450 2C19 = Cytochrome P450 2C19 (Homo sapiens, UniProt P33261); test: Inhibition of human CYP2C19; type: ADME
Cytochrome P450 2C19, sequence (P33261 whole entry): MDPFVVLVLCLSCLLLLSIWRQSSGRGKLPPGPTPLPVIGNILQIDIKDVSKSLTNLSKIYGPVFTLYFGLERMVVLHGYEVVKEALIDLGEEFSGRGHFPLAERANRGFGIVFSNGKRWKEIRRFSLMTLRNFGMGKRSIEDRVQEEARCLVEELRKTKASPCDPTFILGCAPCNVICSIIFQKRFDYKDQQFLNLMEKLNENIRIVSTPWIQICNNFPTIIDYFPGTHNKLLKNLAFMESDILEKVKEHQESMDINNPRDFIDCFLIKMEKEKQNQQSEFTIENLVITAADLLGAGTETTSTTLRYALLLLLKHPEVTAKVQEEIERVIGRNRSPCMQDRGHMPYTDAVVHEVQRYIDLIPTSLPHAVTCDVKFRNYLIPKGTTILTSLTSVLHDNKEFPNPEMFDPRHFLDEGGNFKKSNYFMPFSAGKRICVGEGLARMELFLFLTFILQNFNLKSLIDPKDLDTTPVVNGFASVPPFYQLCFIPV

Gerbillinae [12] = test: in iv dosed gerbils plasma assessed as inhibition of GR-73632-induced foot tapping after 24 hrs
[13] = Half life in monkey at 0.5 mg/kg, iv and 1 mg/kg, po; type: ADME, organism-based, Macaca mulatta; details: rhesus monkey, in vivo; outline: as §3
[14] = Bioavailability in rat at 1 mg/kg, iv and 2 mg/kg; type: ADME, organism-based; details: in vivo; outline: as §2
[15] = Plasma clearance in dog at 0.5 mg/kg, iv and 1 mg/kg, po; type: ADME, organism-based, Canis lupus familiaris; outline: as §3
[16] = Bioavailability in dog at 0.5 mg/kg, iv and 1 mg/kg, po; type: ADME, organism-based, Canis lupus familiaris; details: in vivo; outline: as §3
Substance-K receptor = biological target: T3, Substance-K receptor (Homo sapiens, UniProt P21452); test: Binding affinity to human NK2 receptor
T3 sequence (P21452 whole entry): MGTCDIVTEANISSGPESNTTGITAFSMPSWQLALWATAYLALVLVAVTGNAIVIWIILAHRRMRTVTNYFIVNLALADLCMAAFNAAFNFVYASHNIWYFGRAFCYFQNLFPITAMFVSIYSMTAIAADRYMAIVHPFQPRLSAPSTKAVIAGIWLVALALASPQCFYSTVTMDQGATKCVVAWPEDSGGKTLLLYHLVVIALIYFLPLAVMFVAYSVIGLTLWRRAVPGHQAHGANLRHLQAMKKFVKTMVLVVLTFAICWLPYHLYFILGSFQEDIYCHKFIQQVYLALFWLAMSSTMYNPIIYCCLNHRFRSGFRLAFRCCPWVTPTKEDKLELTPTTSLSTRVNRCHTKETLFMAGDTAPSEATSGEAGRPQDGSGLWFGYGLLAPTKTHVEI

[17] = Half life in rat at 1 mg/kg, iv and 2 mg/kg, po; type: ADME, organism-based; details: in vivo; outline: as §2
Cytochrome P450 2D6 = Cytochrome P450 2D6 (Homo sapiens, UniProt P10635); test: Inhibition of human CYP2D6; type: ADME
Cytochrome P450 2D6, sequence (P10635 whole entry): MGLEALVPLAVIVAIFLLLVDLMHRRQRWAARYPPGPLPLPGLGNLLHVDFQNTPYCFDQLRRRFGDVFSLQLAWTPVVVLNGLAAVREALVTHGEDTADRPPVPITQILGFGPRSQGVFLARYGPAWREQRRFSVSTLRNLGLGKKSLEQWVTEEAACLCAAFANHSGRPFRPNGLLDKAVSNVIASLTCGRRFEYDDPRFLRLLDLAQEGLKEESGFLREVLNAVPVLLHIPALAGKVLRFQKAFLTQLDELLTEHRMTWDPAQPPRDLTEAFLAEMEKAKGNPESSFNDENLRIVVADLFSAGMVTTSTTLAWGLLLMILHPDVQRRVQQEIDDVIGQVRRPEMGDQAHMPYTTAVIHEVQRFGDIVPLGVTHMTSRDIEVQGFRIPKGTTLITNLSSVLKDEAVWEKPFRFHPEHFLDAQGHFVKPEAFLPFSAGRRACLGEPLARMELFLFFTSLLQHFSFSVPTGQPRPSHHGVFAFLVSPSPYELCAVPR

[18] = Bioavailability in monkey at 0.5 mg/kg, iv and 1 mg/kg, po; type: ADME, organism-based, Macaca mulatta; details: rhesus monkey, in vivo; outline: as §3
Cytochrome P450 1A2 = biological target: T4, Cytochrome P450 1A2 (Homo sapiens, UniProt P05177); test: Inhibition of human CYP1A2; type: ADME
T4 sequence (P05177 whole entry): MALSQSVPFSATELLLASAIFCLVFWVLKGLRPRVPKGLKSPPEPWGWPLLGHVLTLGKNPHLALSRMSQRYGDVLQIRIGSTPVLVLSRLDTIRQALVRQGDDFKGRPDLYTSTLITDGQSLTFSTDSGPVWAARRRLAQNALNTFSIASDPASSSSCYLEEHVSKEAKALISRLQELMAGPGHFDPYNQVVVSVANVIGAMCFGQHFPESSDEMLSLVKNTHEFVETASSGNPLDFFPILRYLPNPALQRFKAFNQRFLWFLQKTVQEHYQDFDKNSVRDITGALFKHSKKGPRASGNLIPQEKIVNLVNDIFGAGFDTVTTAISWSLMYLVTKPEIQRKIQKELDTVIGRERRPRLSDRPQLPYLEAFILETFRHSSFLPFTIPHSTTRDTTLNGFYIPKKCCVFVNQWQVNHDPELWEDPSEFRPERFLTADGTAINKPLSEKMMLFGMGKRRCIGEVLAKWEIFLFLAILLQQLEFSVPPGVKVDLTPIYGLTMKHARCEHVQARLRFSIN

[19] = Volume of distribution at steady state in monkey at 0.5 mg/kg, iv and 1 mg/kg, po; type: ADME, organism-based, Macaca mulatta; details: rhesus monkey, in vivo, read-out: Vdss; outline: as §3
[20] = Plasma clearance in monkey at 0.5 mg/kg, iv and 1 mg/kg, po; type: ADME, organism-based, Macaca mulatta; details: rhesus monkey; outline: as §3
Cytochrome P450 2C9 = Cytochrome P450 2C9 (Homo sapiens, UniProt P11712); test: Inhibition of human CYP2C9; type: ADME
Cytochrome P450 2C9, sequence (P11712 whole entry): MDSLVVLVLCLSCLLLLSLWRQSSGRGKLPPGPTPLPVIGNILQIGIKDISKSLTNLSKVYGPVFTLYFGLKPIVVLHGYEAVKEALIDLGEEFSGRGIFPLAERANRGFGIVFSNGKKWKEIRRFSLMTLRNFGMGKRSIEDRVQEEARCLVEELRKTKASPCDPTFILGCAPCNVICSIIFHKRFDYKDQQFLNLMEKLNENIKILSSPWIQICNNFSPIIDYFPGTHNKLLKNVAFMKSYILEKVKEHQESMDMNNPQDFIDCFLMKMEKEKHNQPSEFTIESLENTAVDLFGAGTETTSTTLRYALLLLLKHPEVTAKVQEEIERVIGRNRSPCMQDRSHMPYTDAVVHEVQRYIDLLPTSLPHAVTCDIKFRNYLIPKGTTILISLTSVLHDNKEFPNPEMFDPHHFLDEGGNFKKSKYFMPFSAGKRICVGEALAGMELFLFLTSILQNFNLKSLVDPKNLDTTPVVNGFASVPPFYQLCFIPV

Cytochrome P450 3A4 = Cytochrome P450 3A4 (Homo sapiens, UniProt P08684); test: Inhibition of human CYP3A4; type: ADME
Cytochrome P450 3A4, sequence (P08684 whole entry): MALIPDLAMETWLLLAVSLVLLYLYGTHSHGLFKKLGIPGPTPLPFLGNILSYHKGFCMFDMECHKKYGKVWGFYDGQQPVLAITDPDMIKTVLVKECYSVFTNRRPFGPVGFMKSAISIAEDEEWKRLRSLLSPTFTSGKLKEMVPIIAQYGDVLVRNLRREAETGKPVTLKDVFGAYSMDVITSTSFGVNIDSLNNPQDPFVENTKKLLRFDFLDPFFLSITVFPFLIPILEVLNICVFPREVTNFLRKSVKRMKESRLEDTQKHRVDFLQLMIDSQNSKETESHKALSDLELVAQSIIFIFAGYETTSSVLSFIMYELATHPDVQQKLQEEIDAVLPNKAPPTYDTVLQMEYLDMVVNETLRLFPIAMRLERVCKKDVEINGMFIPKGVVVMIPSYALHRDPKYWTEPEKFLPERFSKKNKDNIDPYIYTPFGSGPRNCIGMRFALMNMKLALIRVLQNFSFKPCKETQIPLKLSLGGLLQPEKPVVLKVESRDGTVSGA

[21] = Volume of distribution at steady state in dog at 0.5 mg/kg, iv and 1 mg/kg, po; type: ADME, organism-based, Canis lupus familiaris; details: in vivo, read-out: Vdss; outline: as §3
Neuromedin-K receptor = biological target: T5, Neuromedin-K receptor (Homo sapiens, UniProt P29371); test: Binding affinity to human NK3 receptor
T5 sequence (P29371 whole entry): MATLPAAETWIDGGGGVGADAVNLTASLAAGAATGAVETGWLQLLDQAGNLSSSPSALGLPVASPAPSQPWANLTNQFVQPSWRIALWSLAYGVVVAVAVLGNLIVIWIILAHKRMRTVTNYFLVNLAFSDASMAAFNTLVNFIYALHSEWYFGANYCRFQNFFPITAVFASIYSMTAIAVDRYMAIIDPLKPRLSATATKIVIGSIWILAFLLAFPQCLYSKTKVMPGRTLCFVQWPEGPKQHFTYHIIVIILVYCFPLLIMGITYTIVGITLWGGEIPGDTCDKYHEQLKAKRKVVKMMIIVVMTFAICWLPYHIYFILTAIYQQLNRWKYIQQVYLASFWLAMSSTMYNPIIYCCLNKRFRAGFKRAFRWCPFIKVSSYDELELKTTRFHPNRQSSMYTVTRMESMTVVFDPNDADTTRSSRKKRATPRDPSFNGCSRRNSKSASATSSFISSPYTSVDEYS

T1 sequence (P25103 whole entry): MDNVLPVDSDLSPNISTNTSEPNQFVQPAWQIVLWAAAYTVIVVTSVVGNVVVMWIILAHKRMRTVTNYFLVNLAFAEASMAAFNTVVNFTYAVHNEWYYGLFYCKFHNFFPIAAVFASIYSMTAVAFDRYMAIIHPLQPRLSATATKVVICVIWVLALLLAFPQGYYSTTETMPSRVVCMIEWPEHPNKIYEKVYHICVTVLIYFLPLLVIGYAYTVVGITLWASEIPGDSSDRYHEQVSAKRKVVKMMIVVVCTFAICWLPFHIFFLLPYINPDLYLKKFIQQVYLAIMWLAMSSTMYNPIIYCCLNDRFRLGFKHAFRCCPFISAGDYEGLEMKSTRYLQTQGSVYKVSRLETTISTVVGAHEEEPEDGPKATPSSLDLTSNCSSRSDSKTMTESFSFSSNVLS

SMILES: C[C@@H](O[C@H]1CC[C@@H]2CN(c3cnccn3)C[C@H]2[C@@H]1c1ccc(F)cc1)c1cc(C(F)(F)F)cc(C(F)(F)F)c1
- Activity (Substance-P receptor [1]): 79%
- IC50 (Substance-P receptor [2]): 0.525 nM

SMILES: CC1=C(N2C[C@H]3CC[C@H](O[C@H](C)c4cc(C(F)(F)F)cc(C(F)(F)F)c4)[C@@H](c4ccc(F)cc4)[C@@H]3C2)CCC1=O
- Activity (Substance-P receptor [1]): 9%
- ID50 (Gerbillinae [3]): 0.2 mg/kg
- IC50 (Substance-P receptor [2]): 0.1 nM
- ID50 (Gerbillinae [4]): 0.13 mg/kg

SMILES: C[C@@H](O[C@H]1CC[C@@H]2CNC[C@H]2[C@@H]1c1ccc(F)cc1)c1cc(C(F)(F)F)cc(C(F)(F)F)c1
- Activity (Substance-P receptor [1]): 44%
- IC50 (Substance-P receptor [2]): 0.15 nM

SMILES: C[C@@H](O[C@H]1CN(C2=CC(=O)CC2)C[C@@H]1c1ccc(F)cc1)c1cc(C(F)(F)F)cc(C(F)(F)F)c1
- Activity (Rhesus monkey [5]): >=90%
- Activity (Macaca mulatta): 50%

SMILES: C[C@@H](O[C@H]1CC[C@@H]2CN(C)C[C@H]2[C@@H]1c1ccc(F)cc1)c1cc(C(F)(F)F)cc(C(F)(F)F)c1
- Activity (Substance-P receptor [1]): 54%
- IC50 (Substance-P receptor [2]): 0.255 nM

SMILES: CC(=O)N1C[C@H]2CC[C@H](O[C@H](C)c3cc(C(F)(F)F)cc(C(F)(F)F)c3)[C@@H](c3ccc(F)cc3)[C@@H]2C1
- Activity (Substance-P receptor [1]): 40%
- IC50 (Substance-P receptor [2]): 0.11 nM

SMILES: CNC(=O)N1C[C@H]2CC[C@H](O[C@H](C)c3cc(C(F)(F)F)cc(C(F)(F)F)c3)[C@@H](c3ccc(F)cc3)[C@@H]2C1
- Activity (Substance-P receptor [1]): 58%
- IC50 (Substance-P receptor [2]): 0.09 nM

SMILES: C[C@@H](O[C@H]1CC[C@@H]2CN(C3=CC(=O)CCC3)C[C@H]2[C@@H]1c1ccc(F)cc1)c1cc(C(F)(F)F)cc(C(F)(F)F)c1
- Activity (Substance-P receptor [1]): 4%
- ID50 (Gerbillinae [3]): 0.3 mg/kg
- IC50 (Substance-P receptor [2]): 0.13 nM
- ID50 (Gerbillinae [4]): 0.18 mg/kg

SMILES: C[C@@H](O[C@H]1CC[C@@H]2CN(C3=CC(=O)CC3)C[C@H]2[C@@H]1c1ccc(F)cc1)c1cc(C(F)(F)F)cc(C(F)(F)F)c1 [SERLOPITANT]
- IC50 (Gerbillinae [6]): 6.5 nM
- Activity (Rhesus monkey [7]): 90%
- Vd [8]: 1.5 L/kg
- clearance [9]: 0.7 mL/min/kg
- half-life [10]: 31 h
- Activity (Substance-P receptor [1]): 5%
- Activity (Rhesus monkey [11]): 50%
- IC50 (Cytochrome P450 2C8): 58000 nM
- ID50 (Gerbillinae [3]): 0.46 mg/kg
- IC50 (Cytochrome P450 2C19): 29000 nM
- IC50 (Gerbillinae [12]): 6 nM
- half-life [13]: 24 h
- bioavailability [14]: 40%
- IC50 (Substance-P receptor [2]): 0.06 nM
- clearance [15]: 0.7 mL/min/kg
- bioavailability [16]: 71%
- Ki (Substance-K receptor): 2400 nM
- ID50 (Gerbillinae [4]): 0.08 mg/kg
- half-life [17]: 24 h
- IC50 (Cytochrome P450 2D6): 35000 nM
- bioavailability [18]: 69%
- IC50 (Cytochrome P450 1A2): > 100000 nM
- Vd [19]: 2 L/kg
- clearance [20]: 1 mL/min/kg
- IC50 (Cytochrome P450 2C9): 30000 nM
- IC50 (Cytochrome P450 3A4): 39000 nM
- Vd [21]: 2 L/kg
- Ki (Neuromedin-K receptor): 2400 nM
